Measurements from ChEMBL document CHEMBL1153804, “Optimization of a series of quinazolinone-derived antagonists of CXCR3” (Bioorg Med Chem Lett, 2009).

Key:
[1] = Mean residence time in mouse at 0.5 mg/kg, iv; type: ADME, organism-based; design: dose 0.5 mg/kg, route intravenous; conditions: in vivo
Cytochrome P450 1A2 = target: T1, Cytochrome P450 1A2 (Homo sapiens, UniProt P05177); assay: Inhibition of CYP1A2; type: ADME
T1 sequence (P05177 whole entry): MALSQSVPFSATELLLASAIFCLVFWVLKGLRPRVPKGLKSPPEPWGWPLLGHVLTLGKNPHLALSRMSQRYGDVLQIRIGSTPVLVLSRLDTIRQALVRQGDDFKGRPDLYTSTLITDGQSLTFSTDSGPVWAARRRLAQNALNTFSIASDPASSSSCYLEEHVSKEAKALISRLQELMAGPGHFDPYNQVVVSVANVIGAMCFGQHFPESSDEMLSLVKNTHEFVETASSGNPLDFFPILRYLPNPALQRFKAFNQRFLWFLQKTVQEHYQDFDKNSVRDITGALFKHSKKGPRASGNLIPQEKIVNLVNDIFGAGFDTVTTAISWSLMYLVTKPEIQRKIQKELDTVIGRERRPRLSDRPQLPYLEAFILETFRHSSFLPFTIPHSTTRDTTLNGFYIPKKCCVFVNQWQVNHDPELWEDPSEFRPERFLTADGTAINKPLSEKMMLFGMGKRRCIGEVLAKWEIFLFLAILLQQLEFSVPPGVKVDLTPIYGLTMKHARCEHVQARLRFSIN

Cytochrome P450 2D6 = Cytochrome P450 2D6 (Homo sapiens, UniProt P10635); assay: Inhibition of CYP2D6; type: ADME
[2] = Mean residence time in rat at 0.5 mg/kg, iv; type: ADME, organism-based; design: dose 0.5 mg/kg, route intravenous; conditions: in vivo
[3] = Mean residence time in cynomolgus monkey at 1 mg/kg, iv; type: ADME, organism-based, Macaca fascicularis; design: dose 1 mg/kg, route intravenous; conditions: in vivo
[4] = target: T2, C-X-C chemokine receptor type 3 (Canis lupus familiaris, UniProt Q5KSK8); assay: Displacement of [125I]-IP10 from dog CXCR3 expressed in human PBMC after 2 hrs in RPMI buffer by scintillation counting
T2 sequence (Q5KSK8 whole entry): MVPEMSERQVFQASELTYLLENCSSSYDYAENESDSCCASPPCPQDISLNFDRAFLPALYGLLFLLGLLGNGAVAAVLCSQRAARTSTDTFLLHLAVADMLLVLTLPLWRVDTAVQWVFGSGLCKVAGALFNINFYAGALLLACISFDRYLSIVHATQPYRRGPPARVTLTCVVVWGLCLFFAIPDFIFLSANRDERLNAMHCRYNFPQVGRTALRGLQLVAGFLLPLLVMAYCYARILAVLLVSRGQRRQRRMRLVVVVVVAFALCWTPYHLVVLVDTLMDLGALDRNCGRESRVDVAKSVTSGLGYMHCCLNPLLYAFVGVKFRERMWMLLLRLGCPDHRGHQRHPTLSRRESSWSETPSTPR
Summary of the method: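 PBMC bearing CXCR3 were co-incubated with antagonist and recombinant human [125I]-IP10 for 2 h at room temperature in RPMI-1640 (no phenol red) with 0.5% BSA. Cells were harvested onto filter plates and bound radioactivity was counted by scintillation. IC50 values are means of three experiments.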

Sequence of Cytochrome P450 2D6 (P10635 whole entry): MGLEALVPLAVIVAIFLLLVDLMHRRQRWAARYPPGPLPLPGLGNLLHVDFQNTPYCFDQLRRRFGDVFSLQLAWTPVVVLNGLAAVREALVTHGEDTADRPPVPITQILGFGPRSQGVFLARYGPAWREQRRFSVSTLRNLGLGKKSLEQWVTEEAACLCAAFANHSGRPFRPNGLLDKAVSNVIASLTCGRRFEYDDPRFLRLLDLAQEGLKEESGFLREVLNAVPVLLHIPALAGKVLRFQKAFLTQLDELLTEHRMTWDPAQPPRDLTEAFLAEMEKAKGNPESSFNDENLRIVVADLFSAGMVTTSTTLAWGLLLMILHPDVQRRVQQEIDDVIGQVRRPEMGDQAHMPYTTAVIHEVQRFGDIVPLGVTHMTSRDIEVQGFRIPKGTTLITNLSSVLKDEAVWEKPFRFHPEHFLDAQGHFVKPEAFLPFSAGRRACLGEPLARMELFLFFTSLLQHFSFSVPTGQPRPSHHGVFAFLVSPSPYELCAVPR

MRT [1]: 1.1 h
Activity (Cytochrome P450 1A2): Active
Activity (Cytochrome P450 2D6): Active
MRT [2]: 0.65 h
MRT [3]: 1.6 h
IC50 [4]: 5 nM
Compound: CCS(=O)(=O)CCN(C(=O)Cc1ccc(F)c(C(F)(F)F)c1)[C@H](C)c1nc2ncccc2c(=O)n1-c1ccc(OCC(F)(F)F)cc1
